Series [1] can be described thus: Tmax in Sprague-Dawley rat at 2 mg/kg, iv. In kind it is ADME, organism-based. The arrangement: dose 2 mg/kg, route intravenous. Conditions: in vivo.
The target of series [2] is Voltage-gated inwardly rectifying potassium channel KCNH2 (Homo sapiens, UniProt Q12809). As to the kind of experiment: Binding affinity to human ERG at 30 uM by patch clamp technique. In a few lines:
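hERG potassium channel examined by patch clamp at concentrations up to 30 µM, the maximal concentration reached in the protocol; response compared with vehicle alone.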
For orientation: The patch-clamp technique gives a direct electrical read-out from membranes.

Series [3] relates to Mus musculus. Kind of series: Toxicity in mouse at 100 mg/kg administered for 4 days. The series is classed as organism-based. The arrangement: dose 100 mg/kg. The note with it: in vivo, 96 h.
The nature of series [4]: Apparent permeability across human Caco-2 cell membrane. In kind it is ADME, cell-based. Conditions: read-out: permeability.
The nature of series [5]: Oral bioavailability in Sprague-Dawley rat. The series is classed as ADME, organism-based. The note with it: in vivo.
Series [6] is described as follows: Half life in Sprague-Dawley rat at 2 mg/kg, iv. In kind it is ADME, organism-based. The arrangement: dose 2 mg/kg, route intravenous. The note with it: in vivo.
Another series concerns Brain. Kind of series: Drug uptake in Sprague-Dawley rat brain at 2 mg/kg, iv. In kind it is ADME, organism-based. The arrangement: dose 2 mg/kg, route intravenous. The note with it: in vivo. The method in brief: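 Male Sprague-Dawley rats dosed intravenously at 2 mg kg^-1; brain uptake calculated as brain/plasma AUClast ratio.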
Series [7] relates to Rattus norvegicus. As to the kind of experiment: Reversal of haloperidol-induced hypolocomotion in Sprague-Dawley rat assessed as time spent for locomotor activity at 1 mg/kg, po administered 120 mins prior to testing done for 60 mins. The arrangement: dose 1 mg/kg. The series is classed as functional, organism-based. The method in brief:
(§1)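 Haloperidol (0.2 mg/kg ip) used to induce hypolocomotion; antagonist given orally over 0.01-10 mg/kg in mouse and rat; activity scored as time spent active during a 60 min session; p < 0.05 versus vehicle (+haloperidol) control; minimal effective dose taken as lowest active dose.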

In series [8] the test system is Mus musculus. As to the kind of experiment: Reversal of haloperidol-induced hypolocomotion in TO mouse assessed as time spent for locomotor activity at 0.3 mg/kg, po administered 15 mins prior to testing done for 60 mins. In kind it is functional, organism-based. The arrangement: dose 0.3 mg/kg. The method in brief: as §1
Series [9] has as its system Mus musculus. As to the kind of experiment: Increase in locomotor activity in mouse at 100 mg/kg administered for 4 days. The arrangement: dose 100 mg/kg. In kind it is functional, organism-based.
The target in series [10] is T1, Adenosine receptor A3 (Homo sapiens) (UniProt P0DMS8).
T1 sequence (whole entry): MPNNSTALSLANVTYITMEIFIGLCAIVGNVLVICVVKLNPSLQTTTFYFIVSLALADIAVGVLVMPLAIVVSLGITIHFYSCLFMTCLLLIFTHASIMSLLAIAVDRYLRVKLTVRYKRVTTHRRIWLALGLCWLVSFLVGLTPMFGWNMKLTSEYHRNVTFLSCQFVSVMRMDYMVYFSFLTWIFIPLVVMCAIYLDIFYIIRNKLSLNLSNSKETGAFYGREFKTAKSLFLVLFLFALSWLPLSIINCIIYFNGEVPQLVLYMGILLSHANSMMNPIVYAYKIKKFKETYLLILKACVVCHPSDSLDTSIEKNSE
Conditions: CHO-K1.

In series [11] the target is T2, Adenosine receptor A1 (Homo sapiens) (UniProt P30542).
T2 sequence (whole entry): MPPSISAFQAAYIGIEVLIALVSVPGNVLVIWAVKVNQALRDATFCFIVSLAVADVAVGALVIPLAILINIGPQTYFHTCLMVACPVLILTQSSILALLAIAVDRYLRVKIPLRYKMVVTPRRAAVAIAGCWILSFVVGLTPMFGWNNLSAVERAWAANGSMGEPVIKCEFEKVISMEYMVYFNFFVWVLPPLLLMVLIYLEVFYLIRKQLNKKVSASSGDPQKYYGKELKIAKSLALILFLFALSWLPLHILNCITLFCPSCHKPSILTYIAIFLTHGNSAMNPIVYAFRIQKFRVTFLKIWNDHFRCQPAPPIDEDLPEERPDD
The note with it: CHO-K1.

The target in series [12] is T3, Adenosine receptor A2a (Homo sapiens, UniProt P29274). The note with it: CHO-K1.
Series [13] addresses T4, Adenosine receptor A2b (Homo sapiens) (UniProt P29275).
T4 sequence (whole entry): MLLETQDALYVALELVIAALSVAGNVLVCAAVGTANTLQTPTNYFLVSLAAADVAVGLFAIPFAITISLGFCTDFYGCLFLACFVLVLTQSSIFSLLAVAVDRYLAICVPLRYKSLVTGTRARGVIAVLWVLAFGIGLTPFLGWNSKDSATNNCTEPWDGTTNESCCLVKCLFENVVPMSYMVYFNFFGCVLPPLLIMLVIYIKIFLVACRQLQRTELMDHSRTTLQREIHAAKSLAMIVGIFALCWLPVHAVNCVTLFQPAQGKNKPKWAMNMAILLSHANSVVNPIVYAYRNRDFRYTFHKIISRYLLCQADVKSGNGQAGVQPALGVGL
Conditions: CHO-K1.

For series [14], the system named is Rattus norvegicus. Kind of series: Reversal of haloperidol-induced hypolocomotion in Sprague-Dawley rat assessed as time spent for locomotor activity at 30 mg/kg, po administered 120 mins prior and measured for 60 mins. The arrangement: dose 30 mg/kg. In kind it is functional, organism-based.
The species entered for series [15] is Homo sapiens. As to the kind of experiment: Selectivity for human recombinant adenosine A2A receptor over human recombinant adenosine A1 receptor by cell-based assay.
In series [16] the test system is Mus musculus. As to the kind of experiment: Reversal of haloperidol-induced hypolocomotion in TO mouse assessed as time spent for locomotor activity at 30 mg/kg, po administered 15 mins prior and measured for 60 mins. The series is classed as functional, organism-based. The arrangement: dose 30 mg/kg.
In series [17] the target is T3, Adenosine receptor A2a. Kind of series: Displacement of radioligand from human recombinant adenosine A2A receptor at 21 degC after 90 mins by cell-based microplate scintillation counting.
Another series deals with T5, Adenosine receptor A1 (Homo sapiens, UniProt P30542).
T5 sequence (P30542 whole entry): T2 sequence (whole entry)
As to the kind of experiment: Displacement of radioligand from human recombinant adenosine A1 receptor at 21 degC after 90 mins by cell-based microplate scintillation counting.

For a further series, the target named is T6, Adenosine receptor A3 (Homo sapiens, UniProt P0DMS8).
T6 sequence (P0DMS8 whole entry): T1 sequence (whole entry)
Kind of series: Displacement of radioligand from human recombinant adenosine A3 receptor at 21 degC after 60 mins by cell-based microplate scintillation counting.

Series [18] is filed under the species Homo sapiens. As to the kind of experiment: Selectivity for human recombinant adenosine A2A receptor over human recombinant adenosine A2B receptor by cell-based assay.
A further series deals with Liver microsomes. As to the kind of experiment: Metabolic stability in rat liver microsomes after 30 mins. The series is classed as ADME, Microsome. The note with it: 0.5 h. In a few lines:
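Turnover by rodent liver microsomes measured as percent turnover after 30 min.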
For orientation: Liver microsomes are vesicles of endoplasmic reticulum, rich in cytochrome P450 enzymes.

The species entered for series [19] is Homo sapiens. As to the kind of experiment: Selectivity for human recombinant adenosine A2A receptor over human recombinant adenosine A3 receptor by cell-based assay.
Series [20] in a line: Aqueous solubility in phosphate buffered saline. In kind it is physicochemical.
For the next series, the target named is T7, Adenosine receptor A2b (Homo sapiens, UniProt P29275).
T7 sequence (P29275 whole entry): T4 sequence (whole entry)
As to the kind of experiment: Displacement of radioligand from human recombinant adenosine A2B receptor at 21 degC after 60 mins by cell-based microplate scintillation counting.

≈ marks a conversion by molar mass, not a printed value. Calls of active or inactive are those of the source. Some results are limits rather than exact numbers.

T3 sequence (P29274 whole entry): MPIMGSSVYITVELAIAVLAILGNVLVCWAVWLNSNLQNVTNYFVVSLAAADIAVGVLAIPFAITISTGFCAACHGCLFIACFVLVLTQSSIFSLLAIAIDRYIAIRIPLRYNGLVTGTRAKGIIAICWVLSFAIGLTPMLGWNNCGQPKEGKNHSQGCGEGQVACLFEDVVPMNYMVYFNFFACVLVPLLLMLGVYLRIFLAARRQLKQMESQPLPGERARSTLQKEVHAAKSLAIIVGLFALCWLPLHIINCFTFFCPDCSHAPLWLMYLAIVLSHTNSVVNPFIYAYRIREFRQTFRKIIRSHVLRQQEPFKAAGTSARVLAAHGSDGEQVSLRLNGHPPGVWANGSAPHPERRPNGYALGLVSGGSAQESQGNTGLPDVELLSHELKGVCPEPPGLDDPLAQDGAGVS
Voltage-gated inwardly rectifying potassium channel KCNH2, sequence (Q12809 whole entry): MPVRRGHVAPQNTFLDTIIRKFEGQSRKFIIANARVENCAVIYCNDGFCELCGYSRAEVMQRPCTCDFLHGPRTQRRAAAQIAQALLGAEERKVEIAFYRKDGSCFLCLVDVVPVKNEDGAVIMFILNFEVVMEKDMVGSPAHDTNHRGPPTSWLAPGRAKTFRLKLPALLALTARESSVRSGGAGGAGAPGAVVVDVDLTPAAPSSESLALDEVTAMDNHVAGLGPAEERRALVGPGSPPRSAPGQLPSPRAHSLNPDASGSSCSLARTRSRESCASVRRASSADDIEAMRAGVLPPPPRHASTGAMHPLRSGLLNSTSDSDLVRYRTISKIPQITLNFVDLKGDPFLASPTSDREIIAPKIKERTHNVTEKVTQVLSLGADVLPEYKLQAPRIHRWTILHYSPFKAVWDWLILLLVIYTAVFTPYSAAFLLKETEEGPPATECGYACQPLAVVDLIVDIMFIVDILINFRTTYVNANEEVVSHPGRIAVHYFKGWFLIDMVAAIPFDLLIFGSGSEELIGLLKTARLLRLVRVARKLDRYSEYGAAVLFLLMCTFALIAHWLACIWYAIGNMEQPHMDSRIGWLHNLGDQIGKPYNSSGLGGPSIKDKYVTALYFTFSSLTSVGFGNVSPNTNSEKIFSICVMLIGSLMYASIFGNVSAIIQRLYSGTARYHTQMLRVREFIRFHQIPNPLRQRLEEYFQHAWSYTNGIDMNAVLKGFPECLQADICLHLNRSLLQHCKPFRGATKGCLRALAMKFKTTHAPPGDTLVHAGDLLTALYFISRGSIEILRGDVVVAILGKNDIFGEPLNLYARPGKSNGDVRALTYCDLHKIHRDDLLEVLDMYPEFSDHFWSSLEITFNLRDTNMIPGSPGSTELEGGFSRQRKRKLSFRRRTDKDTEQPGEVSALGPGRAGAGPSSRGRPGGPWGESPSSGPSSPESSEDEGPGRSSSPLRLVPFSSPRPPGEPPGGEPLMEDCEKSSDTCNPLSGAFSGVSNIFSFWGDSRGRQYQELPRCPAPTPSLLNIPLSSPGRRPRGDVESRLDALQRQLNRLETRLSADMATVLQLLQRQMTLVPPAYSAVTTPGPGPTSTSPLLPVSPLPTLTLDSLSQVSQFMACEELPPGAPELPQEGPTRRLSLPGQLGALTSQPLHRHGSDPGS

As a reminder, the Tmax is the time from dosing to the highest level. One may read the bioavailability as dose-corrected exposure relative to a reference, in per cent. By half-life is commonly meant the time needed for the level to fall by half in the phase considered. As for `Cc1cc(Cn2nnc3c(-c4ccco4)nc(N)nc32)ccc1N` [VIPADENANT], the time to peak (Tmax) in series [1] worked out at 0.5 h. Moreover, the Activity result in [2] is “Not Active”; with Mus musculus [3] it was “Non-toxic”. In addition, in series [4], the Papp was 11 ×10⁻⁶ cm/s. Further, the bioavailability in series [5] is 35%. The molecule also gave a half-life in [6] of 2 h. Also, the Drug uptake in the series on Brain worked out at 57%.
`CCn1c(=O)c2c(nc(/C=C/c3ccc(OC)c(OC)c3)n2C)n(CC)c1=O`: the result in the series with Rattus norvegicus [7] and in the series with Mus musculus [8] was Active.
For the molecule `Cc1cc(Cn2nnc3c(-c4ccco4)nc(N)nc32)ccc1N`, the outcome in the series on Mus musculus [9] was Active. For the same molecule, the KA in series [10] stood at 1500 nM; in series [11], 95 nM; on Adenosine receptor A2a [12], 0.58 nM; in [13], 31 nM.
A word on the Ki: it is the equilibrium dissociation constant of an inhibitor or competing ligand from its target. The solubility is how much of the substance goes into solution per volume. A high value points to a readily soluble substance. `Nc1nc(-c2ccco2)c2nnn(Cc3ccc(F)cc3F)c2n1`: the outcome in the series on Rattus norvegicus [14] and in the series with Mus musculus [16] was inactive. For the same molecule, the fold change (FC) in the series listed under Homo sapiens [15], in the series filed under Homo sapiens [18] and in the series filed under Homo sapiens [19] was over 50 in each case. Also, the Ki was determined as 0.002 µM on Adenosine receptor A2a [17], 0.118 µM on Adenosine receptor A1, 1.18 µM on Adenosine receptor A3 and 0.226 µM on Adenosine receptor A2b. Besides, in the series on Liver microsomes, the Stability entry is “Stable”. The molecule also registered a solubility in series [20] of 30 µM (≈ 9.85 µg/mL).

The record behind these values is ChEMBL document CHEMBL1139344, “Antagonists of the human A(2A) adenosine receptor. 4. Design, synthesis, and preclinical evaluation of 7-aryltriazolo[4,5-d]pyrimidines” (J Med Chem, 2009).
